Experimental data as given in ChEMBL document CHEMBL1148422, “N-isoquinolin-5-yl-N'-aralkyl-urea and -amide antagonists of human vanilloid receptor 1” (Bioorg Med Chem Lett, 2004).
pIC50, pKi: −log10 of the molar value.

Columns and labels:
[1] = target: T1, Transient receptor potential cation channel subfamily V member 1 (Homo sapiens, UniProt Q8NER1); test: Antagonistic activity towards human vanilloid receptor subtype 1 expressed in HEK293 cell […], as inhibition of agonist-induced intracellular [Ca2+] levels.; format: functional, cell-based
[2] = target: T1, Transient receptor potential cation channel subfamily V member 1; test: Binding affinity towards human vanilloid receptor subtype 1 expressed in HEK293 cell membrane using [3H]-RTX as radioligand.; format: cell membranes
In short: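 Membranes from hVR1/HEK293 cells homogenized twice with a Polytron in 20 mM HEPES pH 7.4 with 5.8 mM NaCl, 320 mM sucrose, 2 mM MgCl2, 0.75 mM CaCl2 and 5 mM KCl. Spun at 3000 rpm for 10 min; supernatant spun at 18,000 rpm for 20 min; pellet taken up in assay buffer.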

T1 sequence (Q8NER1 whole entry): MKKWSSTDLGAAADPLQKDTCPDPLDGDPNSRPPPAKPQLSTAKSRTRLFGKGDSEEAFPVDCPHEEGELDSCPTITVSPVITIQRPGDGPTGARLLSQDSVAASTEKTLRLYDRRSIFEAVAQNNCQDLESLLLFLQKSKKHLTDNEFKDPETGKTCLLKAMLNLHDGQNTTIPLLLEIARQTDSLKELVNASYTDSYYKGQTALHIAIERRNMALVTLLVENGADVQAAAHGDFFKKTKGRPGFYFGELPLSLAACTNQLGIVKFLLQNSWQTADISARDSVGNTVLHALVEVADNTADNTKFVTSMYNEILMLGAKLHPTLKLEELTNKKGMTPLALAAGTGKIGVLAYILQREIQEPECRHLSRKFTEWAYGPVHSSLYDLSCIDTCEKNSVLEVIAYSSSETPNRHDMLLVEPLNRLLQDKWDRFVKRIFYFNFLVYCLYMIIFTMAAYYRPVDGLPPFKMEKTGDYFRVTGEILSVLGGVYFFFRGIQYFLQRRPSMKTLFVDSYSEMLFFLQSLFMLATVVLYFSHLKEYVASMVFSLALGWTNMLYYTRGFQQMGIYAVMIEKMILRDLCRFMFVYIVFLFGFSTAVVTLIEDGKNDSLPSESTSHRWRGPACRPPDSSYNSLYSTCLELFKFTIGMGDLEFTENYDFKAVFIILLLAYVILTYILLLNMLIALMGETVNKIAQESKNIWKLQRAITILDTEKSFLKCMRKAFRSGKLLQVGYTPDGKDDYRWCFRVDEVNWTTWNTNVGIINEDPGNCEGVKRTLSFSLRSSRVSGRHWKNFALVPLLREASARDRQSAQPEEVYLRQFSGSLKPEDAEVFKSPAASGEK

O=C(Nc1ccc(Cl)c(Cl)c1)Nc1cccc2cnccc12
pIC50 [1]: 6.77
pKi [2]: 7.77

CCC(C)(C)c1ccc(CCC(=O)Nc2cccc3cnccc23)cc1
pIC50 [1]: 7.89
pKi [2]: 8.40

O=C(NCCc1ccc(OC(F)(F)F)cc1)Nc1cccc2cnccc12
pIC50 [1]: 7.96

CC(C)(C)c1ccc(/C=C/C(=O)Nc2cccc3cnccc23)cc1
pIC50 [1]: 8.30
pKi [2]: 8.92

O=C(NCCc1ccccc1)Nc1cccc2cnccc12
pIC50 [1]: 6.00

CC(C)(C)c1ccc(CCNC(=O)Nc2cccc3cnccc23)cc1
pIC50 [1]: 8.52

O=C(NCc1ccc(Cl)cc1)Nc1cccc2cnccc12
pIC50 [1]: 8.22

CC(C)(C)c1ccc(CNC(=O)Nc2cccc3cnccc23)cc1
pIC50 [1]: 8.52
pKi [2]: 9.52

O=C(NCc1ccc(Cl)c(Cl)c1)Nc1cccc2cnccc12
pIC50 [1]: 8.40
pKi [2]: 8.05

O=C(NCc1cccc(C(F)(F)F)c1)Nc1cccc2cnccc12
pIC50 [1]: 7.96
pKi [2]: 7.64

O=C(NCCc1ccc(Cl)c(Cl)c1)Nc1cccc2cnccc12
pIC50 [1]: 8.00
pKi [2]: 7.77

O=C(Nc1cccc(C(F)(F)F)c1)Nc1cccc2cnccc12
pIC50 [1]: 7.49
pKi [2]: 7.72

CCCCCc1ccc(C(=O)Nc2cccc3cnccc23)cc1
pIC50 [1]: 5.62
pKi [2]: 7.15

O=C(CCc1ccc(C(F)(F)F)cc1)Nc1cccc2cnccc12
pIC50 [1]: 7.42
pKi [2]: 7.22

O=C(NCc1ccc(OC(F)(F)F)cc1)Nc1cccc2cnccc12
pIC50 [1]: 8.52
pKi [2]: 8.89

CCCCc1ccc(NC(=O)Nc2cccc3cnccc23)cc1
pIC50 [1]: 6.31
pKi [2]: 6.48

COc1ccc(CCNC(=O)Nc2cccc3cnccc23)cc1
pIC50 [1]: 6.17

CC(C)(C)c1ccc(CCC(=O)Nc2cccc3cnccc23)cc1
pIC50 [1]: 6.39
pKi [2]: 7.96

O=C(Nc1cc(C(F)(F)F)cc(C(F)(F)F)c1)Nc1cccc2cnccc12
pIC50 [1]: 7.49
pKi [2]: 8.85

O=C(/C=C/c1ccccc1)Nc1cccc2cnccc12
pIC50 [1]: 5.82

O=C(NCc1ccc(C(F)(F)F)cc1)Nc1cccc2cnccc12
pIC50 [1]: 8.52
pKi [2]: 8.30

O=C(NCc1ccc(Cl)c(C(F)(F)F)c1)Nc1cccc2cnccc12
pIC50 [1]: 8.22
pKi [2]: 9.10

O=C(NCCc1ccc(C(F)(F)F)cc1)Nc1cccc2cnccc12
pIC50 [1]: 7.72
pKi [2]: 7.66

O=C(NCCc1cccc(C(F)(F)F)c1)Nc1cccc2cnccc12
pIC50 [1]: 7.72

COc1ccc(CNC(=O)Nc2cccc3cnccc23)cc1
pIC50 [1]: 7.35
